Screening results from PubChem.
S100A4 inh HTS – blocks human S100A4 binding to myosin IIA peptide | actives 0.14% (n = 360,000) | S100A4/TAMRA-MyoIIA peptide fluorescence polarization | inhibition, % at 10.7 µM;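 active = mean inhibition of at least 70% across replicates, with every replicate also reaching that level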
Target sequence (P26447 whole entry, looked up): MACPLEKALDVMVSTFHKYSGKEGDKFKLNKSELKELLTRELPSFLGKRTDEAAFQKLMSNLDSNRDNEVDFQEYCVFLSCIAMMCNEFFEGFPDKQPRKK
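Material: S100A4 monomer protein | Medium: HEPES pH 7.2 with CaCl2, KCl, NaCl, DTT, Triton | Reagent: Labelled myosin peptide probe, 5 nM | Doses: One dose per compound | Times: 5 min incubation before reading | Benchmarks: Neutral control DMSO, positive control TFP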
CFTR F508del cor – correctors of CFTR F508del function in bronchial epithelial cells; CFBE cells, YFP halide quenching; stimulated with forskolin plus potentiator P3; % fluorescence drop versus neutral controls; activity (quench increase), % at 7.58 µM; actives 0.36% (n = 350,000); AID 720511;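 active = mean added fluorescence quench of at least 8% versus neutral control, with both replicates also reaching 8%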;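 also: cells transiently co-express mutant CFTR-F508del with the halide-sensitive YFP; corrector assay measuring rescue of mutant channel to the surface after 24 h compound exposure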
FGF22 binding – shifts melting point of recombinant human FGF22. actives 1.5% (n = 340,000). activity (Tm shift, normalised), % at 9.99 µM. Q9HCT0. recombinant FGF22 thermal shift, SYPRO orange fluorescence; percent of sucrose octasulfate shift, DMSO zero;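 active = mean Tm shift, scaled 0 neutral to 100 positive control, at about 1.3% or above, every replicate too, limit read from the data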
Target sequence (Q9HCT0 whole entry, looked up): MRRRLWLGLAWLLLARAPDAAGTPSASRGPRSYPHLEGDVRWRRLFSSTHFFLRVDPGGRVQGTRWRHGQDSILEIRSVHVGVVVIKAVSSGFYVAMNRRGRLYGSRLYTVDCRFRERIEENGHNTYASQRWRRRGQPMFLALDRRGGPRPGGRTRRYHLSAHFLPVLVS
E-selectin induc – induces E-selectin expression in human endothelial cells; P16581; HUVEC E-selectin immunofluorescence imaging; normalized: neutral wells 0, TNF-alpha wells 100; activation, % at 7.58 µM; actives 0.37% (n = 260,000); AID 686992;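 active = mean E-selectin-positive cell signal at least 10% of the positive control, reached in at least 60% of replicates, without over 20% cell loss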
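assay system = HUVEC, human umbilical vein endothelial cells | input = 3,000 HUVEC seeded per well | medium = EGM-2 growth medium on 0.1% gelatin-coated wells | dosing = one compound dose added by pin transfer | signal = immunofluorescence imaging | read-out basis = % PE-positive cells | control set = TNF-alpha, DMSO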
HIV Env fusion – HIV envelope-mediated fusion inhibition; HeLa-JRFL Env/CEM21 cell fusion, luciferase; actives 1.1% (n = 360,000); inhibition, % at 12.3 µM;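 active = mean replicate inhibition score of at least 50 and every replicate individually at or above 50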;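 also: 0% = plate neutral controls and 100% = maraviroc near 300 nM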
Starred values were filed as active, the others as inactive; ? = inconclusive; nt = no result shown; [ ] = dose if it differs, or a comment. This is a sample that favours compounds with a hit; in the whole collection about 2.7% have one here.

SMILES	S100A4 inh HTS	CFTR F508del cor	FGF22 binding	E-selectin induc	HIV Env fusion
O=C(C[C@H]1C=C[C@H](NS(=O)(=O)c2ccc(F)cc2)[C@H](CO)O1)NCc1ccccc1F	7	1	nt	0	nt
Cc1ccc2cc(CN(CC3CCCO3)C(=S)Nc3ccccc3)c(=O)[nH]c2c1 (configuration not stated)	-3	6	0	nt	-4
CN1C(=O)c2cc(NC(=O)c3ccc(F)c(F)c3)ccc2OC[C@H]2O[C@@H](CC(=O)O)CC[C@@H]21	nt	1	nt	0	-22[16.7 µM]
C[C@H](CO)N1C[C@H](C)[C@@H](CN(C)C(=O)C2CCC2)Oc2ncc(C#CC(C)(C)O)cc2C1=O	-12	2	0	1	-10[16.7 µM]
COc1ccc2c3c([nH]c2c1)[C@@H](CO)N(C(=O)CN(C)C)CC31CCN(Cc2cncnc2)CC1	5	0	nt	0	nt
C[C@@H]1CCCCO[C@H](CN(C)C(=O)C2CCCCC2)[C@@H](C)CN([C@H](C)CO)C(=O)c2cc(NC(=O)Nc3cccc4ccccc34)ccc2O1	10	0	1.3*	1	-3[16.7 µM]
CCN(CC)CCCN1C(=O)CSC1c1ccc([N+](=O)[O-])cc1 (configuration not stated)	11	-2	43*	nt	-50
C=CCOc1ccc(/C=C/C(=O)OCC(=O)NC2CCCCCCC2)cc1	-14	3	0	nt	60*
COc1ccc(NC(=O)Nc2ccc3c(c2)C(=O)N([C@@H](C)CO)C[C@H](C)[C@H](CN(C)Cc2ccc4c(c2)OCO4)OCCCC[C@H](C)O3)cc1	8	-4	1	0	83*[16.7 µM]
COc1ccc(-c2cnc3c(c2)C(=O)N([C@@H](C)CO)C[C@@H](C)[C@@H](CN(C)Cc2ccc(C(=O)O)cc2)O3)cc1	-20	4	0	0	nt
CC(=O)N1CCCCN2[C@@H](CO)[C@H](c3ccc(-c4cccc(C(=O)N(C)C)c4)cc3)[C@@H]2C1	102*	-1	-1	0	nt
CCC(CNc1cc(OC)cc2cccnc12)NC1CCCCC1 (configuration not stated)	140*	-2	0	1	15
Cc1cccc(NC(=O)NCc2ccc3c(c2)cc(C)n3C)c1	26	0	0	56*	-13
Cc1nnc(SCC2=C(C(=O)O)N3C(=O)C(NC(=O)Cn4nc(C(F)F)c(Cl)c4C)C3SC2)s1 (configuration not stated)	-1	1	43*	nt	-4
C[C@@H]1CCCCO[C@H](CN(C)S(C)(=O)=O)[C@@H](C)CN([C@@H](C)CO)C(=O)c2cc(NS(=O)(=O)c3ccccc3)ccc2O1	-2	-2	-1	0	-4[16.7 µM]
Cc1ccc(S(=O)(=O)N2CCCCC2)cc1C(=O)OCC(=O)N1c2ccccc2NC(=O)C1(C)C	-10	1	0	0	?
C[C@@H]1CN([C@@H](C)CO)C(=O)c2cccc(NS(=O)(=O)c3ccc(F)cc3)c2O[C@@H]1CN(C)S(C)(=O)=O	3	1	0	1	-13[16.7 µM]
Brc1ccccc1-c1nnc2sc(Cc3ccccc3)nn12	nt	nt	nt	nt	57*
Cn1nc(-c2ccccn2)nc2c(=O)n(C)c(=O)nc1-2	-12	-16	0	0	68*
COc1ccccc1Cc1c(-c2ccc(Cl)cc2)nc2ccc(Br)cn12	-17	10*	0	nt	-85
Cc1ccc(S(=O)(=O)Nc2ccc3c(c2)C(=O)N([C@@H](C)CO)C[C@@H](C)[C@H](CN(C)S(=O)(=O)c2ccc(F)cc2)O3)cc1	15	0	-1	3	14[16.7 µM]
CN(C(=O)COC(=O)c1n[nH]c(=O)c2ccccc12)c1ccccc1	-1	-7	0	38*	nt
CCOc1ccc(N2CC(C(=O)Nc3cccc(S(=O)(=O)N4CCCCC4)c3)CC2=O)cc1 (configuration not stated)	2	-1	1	0	-4
CC=Cc1ccc2n(c1=O)C[C@@H]1[C@@H](CO)[C@H](C(=O)NCc3ccccn3)N(CC3CC3)[C@H]21 (mixture of isomers)	8	nt	0	0	nt
C[C@@H]1CN([C@H](C)CO)S(=O)(=O)c2ccc(Br)cc2O[C@@H]1CN(C)Cc1ccc(-c2ccccc2)cc1	-2	1	-1	0	76*
CSc1nc(S(=O)(=O)c2ccccc2)c(Cl)s1	-10	-2	43*	0	12
CCNC(=O)C[C@H]1CC[C@@H]2[C@@H](COc3ccc(NC(=O)C4CCCCC4)cc3C(=O)N2C)O1	6	-3	-1	0	-13[16.7 µM]
